One may read the IC50 as the concentration at which inhibition is half-maximal. Read a low IC50 as greater potency in that assay.

The test system of one test is HepG2. The test is described as follows: Cytotoxicity against human HepG2 cells after 24 hrs by MTT assay. Type of test: functional, cell-based. The procedure, abridged:
(§1)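 MTT assay in RPMI 1640 with 10% fetal calf serum, 2 mM L-glutamine and […]. Log-phase cells seeded, attached 24 h at 37 °C and 5% CO₂, then treated at 0–100 μM. Compounds dissolved in DMSO (1 mg/mL stock), DMSO below 0.1% in wells. Five wells per concentration, triplicate experiments. Blank-corrected OD taken as % of untreated growth, IC50 = 50% inhibition.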
A general note: Formazan colour is commonly taken as a measure of viable cells.

Test [1] is described as follows: Cytotoxicity against human […] cells after 24 hrs by MTT assay. The class given is functional, cell-based. The procedure, abridged:
as §1

Another test has as its system K562. Description: Cytotoxicity against human K562 cells after 24 hrs by MTT assay. The class given is functional, cell-based. The procedure, abridged:
as §1

Test [2] has as its system HeLa. The test is described as follows: Cytotoxicity against human HeLa cells after 24 hrs by MTT assay. Type of test: functional, cell-based. The essentials:
as §1

Test [3] has as its system HeLa. The test is described as follows: Cell cycle arrest in human HeLa cells assessed as accumulation in subG1 phase at 1.5 uM after 36 hrs by PI-staining based flow cytometric analysis (reference value: 0.2%). The class given is functional. The procedure, abridged:
(§2)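 HeLa cells (1 × 10⁵) exposed 36 h to 0, 0.375, 1.5 or 3 μM; washed twice in ice-cold PBS, harvested and fixed. Then RNase A (0.1 mg/mL, 37 °C, 30 min) and propidium iodide staining (30 min on ice, dark). Flow cytometry gave sub-G1, G1, S and G2 fractions, compared with untreated cultures.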
(In general: A flow cytometer gives signals particle by particle.)

In test [4] the test system is HeLa. The test is described as follows: Cell cycle arrest in human HeLa cells assessed as decrease in G2 phase after 36 hrs by PI-staining based flow cytometric analysis. Type of test: functional. The procedure, abridged:
as §2

In test [5] the test system is HeLa. Description: Induction of apoptosis in human HeLa cells at 3 uM after 24 hrs by FITC/AnnexinV-based flow cytometric analysis (reference value: 0.98%). Type of test: functional.
The species entered for test [6] is Capra hircus. Description: Inhibition of goat tubulin polymerization at 3 uM after 30 mins by transmission electron microscopic analysis. The procedure, abridged: (§3)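 Microtubule protein from goat brain purified by repeated warm polymerisation and cold depolymerisation cycles with glycerol, ATP and GTP. Tubulin incubated ± compound 30 min at 37 °C in 80 mM PIPES pH 6.9, 1 mM MgCl₂, […], 30% glycerol, 1 mM GTP. Fixed in 0.5% glutaraldehyde, grids stained with uranyl acetate, viewed by TEM at 100 kV.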

Test [7] has as its system HeLa. The test is described as follows: Induction of apoptosis in human HeLa cells assessed as early apoptotic cells at 0.375 to 3 uM after 24 hrs by FITC/AnnexinV-based flow cytometric analysis (reference value: 0.17%). Type of test: functional.
The test system of test [8] is HeLa. The test is described as follows: Cell cycle arrest in human HeLa cells assessed as accumulation in G1 phase after 36 hrs by PI-staining based flow cytometric analysis. The class given is functional. The essentials: as §2
In test [9] the test system is HeLa. The test is described as follows: Cell cycle arrest in human HeLa cells assessed as decrease in S phase after 36 hrs by PI-staining based flow cytometric analysis. The class given is functional. The procedure, abridged: as §2
The subject of test [10] is HeLa. The test is described as follows: Cell cycle arrest in human HeLa cells assessed as accumulation in G1 phase at 3 uM after 36 hrs by PI-staining based flow cytometric analysis (reference value: 47.36%). The class given is functional. The essentials:
as §2

The species entered for test [11] is Capra hircus. The test is described as follows: Inhibition of goat tubulin polymerization assessed as club shaped cytoskeleton at 3 uM after 30 mins by transmission electron microscopic analysis. The essentials:
as §3

Test [12] concerns HeLa. Description: Induction of apoptosis in human HeLa cells at 1.5 uM after 24 hrs by FITC/AnnexinV-based flow cytometric analysis (reference value: 0.98%). Type of test: functional.
The subject of test [13] is HeLa. Description: Cell cycle arrest in human HeLa cells assessed as accumulation in subG1 phase at 3 uM after 36 hrs by PI-staining based flow cytometric analysis (reference value: 0.2%). The class given is functional. The essentials:
as §2

For test [14], the system named is HeLa. Description: Induction of apoptosis in human HeLa cells assessed as late apoptotic cells at 0.375 to 3 uM after 24 hrs by FITC/AnnexinV-based flow cytometric analysis (reference value: 0.81%). The class given is functional.
The subject of test [15] is HeLa. The test is described as follows: Cell cycle arrest in human HeLa cells assessed as accumulation in subG1 phase after 36 hrs by PI-staining based flow cytometric analysis. Type of test: functional. The procedure, abridged:
as §2

In test [16] the test system is HeLa. The test is described as follows: Cell cycle arrest in human HeLa cells assessed as accumulation in G1 phase at 1.5 uM after 36 hrs by PI-staining based flow cytometric analysis (reference value: 47.36%). Type of test: functional. The procedure, abridged:
as §2

In test [17] the test system is HeLa. The test is described as follows: Cell cycle arrest in human HeLa cells assessed as accumulation in subG1 phase at 0.375 uM after 36 hrs by PI-staining based flow cytometric analysis (reference value: 0.2%). The class given is functional. The procedure, abridged:
as §2

Test [18] deals with HeLa. The test is described as follows: Cell cycle arrest in human HeLa cells assessed as accumulation in G1 phase at 0.375 uM after 36 hrs by PI-staining based flow cytometric analysis (reference value: 47.36%). Type of test: functional. The essentials: as §2
The test system of test [19] is HeLa. The test is described as follows: Induction of apoptosis in human HeLa cells at 0.375 uM after 24 hrs by FITC/AnnexinV-based flow cytometric analysis (reference value: 0.98%). Type of test: functional.

Active and inactive are the calls of the source. The calls are words filed in the database; no cut-off is given here.

Regarding `COc1ccc(/C=C\c2cc(OC)c(OC)c(OC)c2)cc1NC(=O)C1CC(C)(C)N([O])C(C)(C)C1`, the concentration for half-maximal inhibition (IC50) in the test on HepG2 (hepg2) was determined as 51.2 µM; in [1], 42.5 µM; with K562 (k562), 16.9 µM; in the test with HeLa [2] (hela), 59.2 µM.

As for `COc1ccc(/C=C\c2cc(OC)c(OC)c(OC)c2)cc1NC(=O)[C@H](Cc1ccccc1)NC(=O)OC1CC(C)(C)N([O])C(C)(C)C1`, the IC50 worked out at 0.28 µM in the test with HepG2 (hepg2), 6.33 µM in test [1], 5.8 µM with K562 (k562) and 8.37 µM with HeLa [2] (hela).

As to `CC[C@H](C)[C@H](NC(=O)OC1CC(C)(C)N([O])C(C)(C)C1)C(=O)Nc1cc(/C=C\c2cc(OC)c(OC)c(OC)c2)ccc1OC`, the half-inhibitory concentration (IC50) is 2.19 µM in the test with HepG2 (hepg2), 3.07 µM in test [1], 18.8 µM in the test on K562 (k562) and 2.33 µM with HeLa [2] (hela).

As to `COc1ccc(/C=C\c2cc(OC)c(OC)c(OC)c2)cc1N`, the IC50 in the test with HepG2 (Homo sapiens, HepG2, 24 h) was 0.028 µM; in test [1] (Homo sapiens, 24 h), 0.014 µM; in the test with K562 (Homo sapiens, K562, 24 h) it was 0.12 µM; with HeLa [2] (Homo sapiens, HeLa, 24 h) it was 0.403 µM.

Regarding `COc1ccc(/C=C\c2cc(OC)c(OC)c(OC)c2)cc1NC(=O)[C@H](CCSC)NC(=O)OC1CC(C)(C)N([O])C(C)(C)C1`, the 50% inhibitory concentration (IC50) with HepG2 (hepg2) is 2.05 µM; in [1], 1.68 µM; in the test on K562 (k562), 4.15 µM; in the test on HeLa [2] (hela), 1.16 µM.

In the case of `COc1ccc(/C=C\c2cc(OC)c(OC)c(OC)c2)cc1NC(=O)C1=CC(C)(C)N([O])C1(C)C`, the IC50 in the test on HepG2 (hepg2) was 38.8 µM; in test [1], above 100 µM; in the test on K562 (k562), above 100 µM; in the test on HeLa [2] (hela) it was 42.3 µM.

`COc1ccc(/C=C\c2cc(OC)c(OC)c(OC)c2)cc1NC(=O)[C@@H](NC(=O)OC1CC(C)(C)N([O])C(C)(C)C1)C(C)C`: the concentration for half-maximal inhibition (IC50) stood at 1.05 µM in the test with HepG2 (hepg2), 0.43 µM in test [1], 12 µM in the test on K562 (k562) and 0.15 µM in the test on HeLa [2] (hela).

On to `COc1cc([C@@H]2c3cc4c(cc3[C@@H](O[C@@H]3O[C@@H]5CO[C@@H](C)O[C@H]5[C@H](O)[C@H]3O)[C@H]3COC(=O)[C@H]23)OCO4)cc(OC)c1O` [ETOPOSIDE], for which the IC50 in the test with HepG2 (Homo sapiens, HepG2, 24 h) worked out at 104 µM; in [1] (Homo sapiens, 24 h) it was 26.9 µM; with K562 (Homo sapiens, K562, 24 h), 2.85 µM; with HeLa [2] (Homo sapiens, HeLa, 24 h) it was 17.7 µM.

As for `COc1ccc(/C=C\c2cc(OC)c(OC)c(OC)c2)cc1NC(=O)C1CC(C)(C)N([O])C1(C)C` (stereo not drawn), the half-maximal inhibitory concentration (IC50) in the test with HepG2 (hepg2) was 25 µM; in test [1], 4.93 µM; in the test on K562 (k562) it was 10.4 µM; with HeLa [2] (hela), 7.6 µM.

Take `COc1ccc(/C=C\c2cc(OC)c(OC)c(OC)c2)cc1NC(=O)[C@@H]1CCCN1C(=O)OC1CC(C)(C)N([O])C(C)(C)C1`: the concentration for half-maximal inhibition (IC50) worked out at 4.48 µM in the test on HepG2 (hepg2), 4.71 µM in [1], 5.53 µM in the test with K562 (k562) and 3.39 µM with HeLa [2] (hela).

For the molecule `COc1ccc(/C=C\c2cc(OC)c(OC)c(OC)c2)cc1NC(=O)[C@H](Cc1c[nH]c2ccccc12)NC(=O)OC1CC(C)(C)N([O])C(C)(C)C1`, the IC50 in the test on HepG2 (hepg2) is 2.27 µM; in test [1] it was 3.55 µM; in the test on K562 (k562) it was 0.56 µM; in the test with HeLa [2] (hela) it was 2.08 µM.

As to `COc1ccc(/C=C\c2cc(OC)c(OC)c(OC)c2)cc1NC(=O)C1=CC(C)(C)N([O])C(C)(C)C1`, the 50% inhibitory concentration (IC50) in the test with HepG2 (hepg2) was 10.7 µM; in test [1] it was 6.21 µM; in the test on K562 (k562), 15.6 µM; in the test with HeLa [2] (hela) it was 8.57 µM.

As to `COc1ccc(/C=C\c2cc(OC)c(OC)c(OC)c2)cc1NC(=O)CNC(=O)OC1CC(C)(C)N([O])C(C)(C)C1`, the Activity was 16.71% with HeLa [3]; “Dose-dependent effect” with HeLa [4]; 66.54% in the test with HeLa [5]; 52.6% in the test on HeLa [7]; “Dose-dependent effect” in the test with HeLa [8]; “Dose-dependent effect” in the test with HeLa [9]. The Activity is 96.25% with HeLa [10]; 55.75% in the test on HeLa [12]; 32.42% with HeLa [13]; 13.96% with HeLa [14]; “Dose-dependent effect” in the test with HeLa [15]; 85.82% in the test with HeLa [16]. The Activity in the test with HeLa [17] is listed as 1.14%; in the test with HeLa [18], 32.85%; in the test on HeLa [19] it was 43.99%. The half-inhibitory concentration (IC50) in the test with HepG2 (hepg2) was 0.98 µM; in [1], 0.39 µM; in the test on K562 (k562) it was 1.09 µM; in the test on HeLa [2] (hela), 0.41 µM. In addition, the inhibition result in the test filed under Capra hircus [6] and in the test filed under Capra hircus [11] was “Active” throughout.

With `COc1ccc(/C=C\c2cc(OC)c(OC)c(OC)c2)cc1NC(=O)[C@H](C)NC(=O)OC1CC(C)(C)N([O])C(C)(C)C1`, the 50% inhibitory concentration (IC50) in the test with HepG2 (hepg2) turned out to be 0.73 µM; in test [1], 0.96 µM; in the test on K562 (k562), 1.56 µM; in the test on HeLa [2] (hela), 0.39 µM.

The values above are taken from ChEMBL document CHEMBL2321723, “Synthesis and mechanistic studies of novel spin-labeled combretastatin derivatives as potential antineoplastic agents” (Bioorg Med Chem, 2013).
